From PubChem BioAssay
Shown are actives, neighbours in structure and some others; about 3.9% of the full set was active somewhere.
CHRM1 antagonist: blocks human M1 muscarinic receptor; CHO-K1 hM1, Fluo-8 calcium fluorescence, ACh EC80 antagonist; inhibition, % at 3 µM; actives 1.3% (n = 360,000); AID 588852;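 active = percent inhibition above its own plate's cutoff, namely the mean of that plate's compound wells plus 3 SD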;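 also: peak over basal fluorescence ratio during 140 s after agonist addition; 0% = ACh EC80 plus DMSO and 100% = DMSO alone without agonist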
TAAR1 antagonist: human TAAR1 antagonism; CHO RD-HGA16 TAAR1, Fluo-8 calcium fluorescence, antagonist; inhibition, % at 3 µM; actives 1.5% (n = 360,000);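 active = inhibition above a per-plate cutoff, the mean inhibition of test compounds on that plate plus 3 SD, cut at about 49% in these data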;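 also: 0% = DMSO plus EC80 beta-PEA response and 100% = DMSO alone without agonist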
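Assay system: CHO-derived RD-HGA16 cells stably expressing human TAAR1 plus Gα16. Timing: 140 s kinetic read after compound, 140 s after agonist. Technique: kinetic Fluo-8 calcium fluorescence measurement. Measure: % inhibition of agonist calcium response.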
TAAR1 agonist: human TAAR1 agonism; Q96RJ0; CHO RD-HGA16 TAAR1, Fluo-8 calcium fluorescence; vehicle wells 0%, saturating PEA agonist 100%; activation, % at 3 µM; actives 0.99% (n = 360,000); AID 624467;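 active = activation above the mean activation of all test compounds in the run plus 3 SD, cut at about 38% in these data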
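Assay system: CHO-derived RD-HGA16 cells with stable Gα16 and human TAAR1; timing: 17-24 h seeding, 75 min 37 °C dye, 30 min RT; read-out: % activation from peak over basal fluorescence ratio, DMSO-to-PEA scaled; measured by: kinetic Fluo-8 calcium fluorescence; benchmarks: low control DMSO, high control PEA (EC100); doses: 3 µM single concentration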
CHRM1 agonist: activates human CHRM1 receptor; activation, % at 3 µM; CHO-K1 hM1, Fluo-8 calcium fluorescence, agonist mode; 0% DMSO, 100% acetylcholine EC100; P11229; actives 0.33% (n = 360,000);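 active = activation above the run's mean compound activation plus 3 SD, cut at about 16% in these data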;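 also: peak over basal fluorescence ratio within a 140 s kinetic read after compound addition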
CHRM1 PAM: human CHRM1 positive allosteric modulation; CHO-K1 hM1, Fluo-8 calcium fluorescence, ACh EC20; 0% = ACh EC20, 100% = maximal ACh; P11229; actives 0.088% (n = 360,000); activation, % at 3 µM; in the data active = activation above about 19%, passing the limit was not always enough
HTR2A ag: activates the mouse 5-HT2A serotonin receptor; P35363; CHO-K1 mHTR2A beta-arrestin complementation, luminescence; percent of 30 µM serotonin response; activation, % at 7.6 µM; actives 0.66% (n = 360,000); AID 624169;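 active = activation above a run cutoff, the mean activation of all tested compounds plus 3 SD, cut at about 14% in these data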;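 also: 0% = plate median of compound wells and 100% = 30 µM serotonin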
Target sequence (P35363 whole entry, looked up): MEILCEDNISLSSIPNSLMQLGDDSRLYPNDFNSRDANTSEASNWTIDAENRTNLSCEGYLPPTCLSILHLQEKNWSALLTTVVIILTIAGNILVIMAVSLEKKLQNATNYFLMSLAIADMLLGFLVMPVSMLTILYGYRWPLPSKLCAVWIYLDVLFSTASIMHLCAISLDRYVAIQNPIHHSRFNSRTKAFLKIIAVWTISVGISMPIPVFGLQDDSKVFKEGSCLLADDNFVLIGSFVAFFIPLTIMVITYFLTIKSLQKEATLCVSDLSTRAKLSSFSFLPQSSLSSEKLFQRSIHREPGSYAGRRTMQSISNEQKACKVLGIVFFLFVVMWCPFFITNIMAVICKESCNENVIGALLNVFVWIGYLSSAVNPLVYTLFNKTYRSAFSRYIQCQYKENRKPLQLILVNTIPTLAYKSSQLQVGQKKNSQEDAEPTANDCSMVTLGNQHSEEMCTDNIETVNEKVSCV
* = called active by the depositor; . = no result given.

SMILES	CHRM1 antagonist	TAAR1 antagonist	TAAR1 agonist	CHRM1 agonist	CHRM1 PAM	HTR2A ag
O=C(NC(=S)Nc1ccccc1N1CCCC1)c1ccc(F)cc1	-8	-26	6	-10	5	-4
CCN(CCNc1ccc(Cl)cc1[N+](=O)[O-])C(=O)c1cc([N+](=O)[O-])c(N(C)C)cc1OC	3	12	5	-4	-4	-5
CCc1nc(N)nc(N)c1-c1ccc(N(C)Cc2ccccc2)c([N+](=O)[O-])c1	95*	76*	39*	6	-30	-1
O=C1NC(=S)/C(=C\c2ccc(-c3ccccc3Cl)o2)S1	12	50*	9	-2	-2	-1
CNc1cccc(-c2cc(OC)ccc2OC)n1	42*	-29	1	-8	-22	-1
Cc1ccc(S(=O)(=O)N2CCC(C(=O)NCc3ccccc3CN3CCCC3)CC2)cc1	35*	-3	0	-8	-23	5
Cc1nn(-c2ccccc2)c(C)c1NC(=O)COC(=O)c1cccc(OC(F)F)c1	10	55*	15	-1	-3	-7
CCN=C1SC(C(=O)Nc2cccc(Cl)c2)CC(=O)N1CC (stereo not drawn)	38*	58*	23	0	-9	2
Cc1ccc(N(C(=O)c2snc(C(N)=O)c2N)C(C(=O)NCC2CCCO2)c2ccc3ncccc3c2)cc1 (stereo not drawn)	-5	43	22	1	1	0
OCC1(Cc2ccccc2Cl)CCN(C/C=C/c2ccccc2)CC1	62*	2	14	-5	-26	-2
CN(C(=O)CC1C(=O)NCCN1Cc1ccc(F)c(F)c1)C1CCOCC1 (stereo not drawn)	-1	18	4	-8	12	0
CCOC(=O)C1CCCN(C(=O)c2ccc(Cl)cc2)C1 (stereo not drawn)	2	-14	4	-8	3	5
N=c1n(Cc2ccccc2)c2ccccc2n1CC(O)COc1ccc(Cl)cc1Cl (stereo not drawn)	8	23	47*	0	6	-3
Cc1ccccc1NC(=S)NCCc1ccccn1	-3	-2	60*	-6	14	8
CC(C)Oc1cccc(C(=O)NC(=S)Nc2ccc(N3CCN(C)CC3)cc2)c1	99*	3	20	-4	-27	-9
Cc1ccccc1Cc1c(C)nc2nc(SCC(=O)NCCCN3CCCCC3)nn2c1C	51*	.	.	-13	-31	-3
CN1/C(=C\C(=O)c2ccco2)C(C)(C)c2ccccc21	31*	58*	2	0	-10	-2
CCOC(=O)c1oc2ccc(Br)cc2c1COC(=O)C1=COCCO1	57*	-46	4	-7	-25	7
Cc1cc(C(=S)N2CCOCC2)c(C)n1-c1ccc(Cl)cc1	29*	-8	1	-8	-25	-1
CCOc1ccccc1NC(=O)COC(=O)c1cnc(C)cn1	-13	-9	1	-1	12	2
CC(=O)c1cccc(NC(=O)C2CCCN(S(=O)(=O)c3cccc4cccnc34)C2)c1 (stereo not drawn)	9	52*	8	-4	-9	2
CC1CCN(c2ccc3c(c2)S(=O)(=O)c2cccc(C(=O)NC4CCCCC4)c2C3=O)CC1	11	71*	41*	-7	-11	3
C=CCn1c(SCC(=O)Nc2ccccc2F)nnc1C(C)NC(=O)c1ccccc1F (stereo not drawn)	-3	-7	0	-2	4	-2
O=C(COC(=O)C12CC3CC(CC(Br)(C3)C1)C2)Nc1ccc2[nH]c(=O)[nH]c2c1	-19	-5	1	4	3	-3
Cc1nn(C)c(NC(=O)c2ccccc2Cl)c1Cl	-12	-16	4	-4	3	1
SMILES	CHRM1 antagonist	TAAR1 antagonist	TAAR1 agonist	CHRM1 agonist	CHRM1 PAM	HTR2A ag
CCC(C)(C)n1nnnc1C(c1cc2ccc(OC)cc2[nH]c1=O)N1CCc2ccccc21 (stereo not drawn)	-10	15	6	11	17	0
COc1cccc(C(c2nnnn2Cc2ccccc2)N2CCN(C3CCCC3)CC2)c1OC (stereo not drawn)	5	53*	24	-4	-7	-5
O=C(NCc1ccccc1)[C@@H]1CCCN1C(=O)[C@H]1CCCN1C(=O)c1ccc(F)c(C(F)(F)F)c1	.	-7	0	.	.	.
CCSc1nnc(NC(=O)c2cc(OC)c(OC)c(OC)c2)s1	3	-14	3	-7	-9	3
CCCCN1C(=N)N([C@@H](CCC)CN2CCC[C@H]2CN2C(N)=NC[C@H]2CC(C)C)C[C@H]1Cc1ccccc1	-8	-4	0	-10	-4	1
CC(=O)Nc1ccc(Sc2ncccc2C(=O)Nc2cc(Cl)cc(Cl)c2)cn1	-4	33	32	-4	3	-3
CN(C)c1ccc(/C=C/C(=O)c2ccc3c(c2)OCO3)cc1	41*	40	27	53*	-13	-7
Cc1nnsc1S(=O)c1ccc(Cl)c(Cl)c1 (stereo not drawn)	-17	-6	5	-6	13	9
CCCCn1c(N)c(N(CCOC)C(=O)Cn2c(=O)oc3ccccc32)c(=O)[nH]c1=O	-12	-15	1	-2	12	1
C[C@]12c3[nH]c4cc(-c5ccco5)ccc4c3CCN1C(=O)[C@@H](CC(=O)NCc1ccco1)C[C@@H]2C(=O)N1CCOCC1	-13	2	0	-6	5	0
CC(O)[C@@H](C(=O)N1CCNCC1)n1cc(CCCCN)nn1 (stereo partly drawn)	8	9	14	-5	-1	9
Cc1ccc(OCc2cc(C(=O)N3CCC(Oc4cccnc4)CC3)no2)cc1C	26	19	3	-6	-21	8
Cc1cccc(C(=O)OCC(=O)NC(C)CCc2ccccc2)c1O (stereo not drawn)	1	-26	6	-8	1	-7
O=C(C[C@H]1C/C=C\CC[C@@H](Cc2ccc(F)cc2)C(=O)OCCNC1=O)NCCO	2	13	2	-3	6	3
O=C(NC1CCCC1)c1cc(-c2ccc(Cl)cc2)on1	26*	-6	4	-4	-13	-6
COc1ccccc1NS(=O)(=O)c1cccc(C(=O)NCC2(N3CCCCC3)CCCCC2)c1	0	-12	3	-8	-3	-6
CN(c1cccc(NC(=O)c2ccc(N(C)S(=O)(=O)c3ccccc3)cc2)c1)S(C)(=O)=O	28*	63*	24	-5	-35	0
Clc1ccc(Cc2ccc(Cl)nn2)c(Cl)c1	2	-2	3	-6	-2	1
Cc1cccc(C)c1OCc1nnc(SCC(=O)Nc2nccs2)o1	25*	16	2	0	-17	-6
COc1ccc(NC(=S)N2CCN(C(c3ccccc3)c3ccccc3)CC2)c(OC)c1	46*	-4	1	-14	-33	-8
